Rows were chosen to be rich in hits. Some 3.4% of all compounds tested hit in one or more screens of this group.
VIM-2 inh – blocks Pseudomonas aeruginosa VIM-2 metallo-beta-lactamase; 290,000 tested, 0.89% active; inhibition, % at 5.6 µM; purified VIM-2, nitrocefin hydrolysis, epi-absorbance fluorescence;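 active means inhibition above the mean of all tested compounds plus 3 SD, cutoff set per screening run, cut at about 7.5% in these data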;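 further: red hydrolysis product quenches plate fluorescence so inhibitors raise well fluorescence; 0% = enzyme with DMSO and 100% = DMSO without enzyme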
MEKK2mut PB1 HTS – signal of MEK5 binding to mutant human MEKK2 PB1 domain; bead flow cytometry, Alexa488-MEK5 binding to MEKK2 mutant; percent response, % at 10 µM; 290,000 tested, 0.35% active; in the data active means percent response above about 24%, passing the limit was not always enough
IMP-1 inh-1 – inhibitors of Pseudomonas aeruginosa IMP-1 metallo-beta-lactamase | 290,000 tested, 0.45% active | inhibition, % at 5.6 µM | purified IMP-1, nitrocefin hydrolysis, epi-absorbance fluorescence;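 active means inhibition above the mean plus 3 SD of all compounds in the same screening run, cut at about 4.5% in these data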;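 further: 0% = IMP-1 with DMSO and 100% = DMSO wells lacking enzyme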
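System: Purified IMP-1 | Read-out basis: Percent enzyme inhibition | Controls: IMP-1 with DMSO as 0%, enzyme-free DMSO as 100% | Replicates: One well per compound | Doses: 5.6 µM nominal single concentration | Detection: Epi-absorbance fluorescence, 480 nm excitation, 530 nm emission | Incubation: 25 °C, 15 min preincubation, 25 min reaction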
MEKK3 PB1 HTS – modulators (inhibitors or enhancers) of MEK5 binding to human MEKK3 PB1 domain | Q99759 | bead-based flow cytometry, Alexa488-MEK5 binding to MEKK3; actives lie on both sides; 0 = blocked by unlabeled MEK5, 100 = vehicle | binding response (% of control), % at 10 µM | 290,000 tested, 1.4% active;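 active means binding response more than 3 SD above or below the average of its plate-row segment, actives on both sides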;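 further: Alexa488 bead fluorescence after subtracting the streptavidin-only scavenger bead signal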
Target sequence (Q99759 whole entry, looked up, the tested form may be a part): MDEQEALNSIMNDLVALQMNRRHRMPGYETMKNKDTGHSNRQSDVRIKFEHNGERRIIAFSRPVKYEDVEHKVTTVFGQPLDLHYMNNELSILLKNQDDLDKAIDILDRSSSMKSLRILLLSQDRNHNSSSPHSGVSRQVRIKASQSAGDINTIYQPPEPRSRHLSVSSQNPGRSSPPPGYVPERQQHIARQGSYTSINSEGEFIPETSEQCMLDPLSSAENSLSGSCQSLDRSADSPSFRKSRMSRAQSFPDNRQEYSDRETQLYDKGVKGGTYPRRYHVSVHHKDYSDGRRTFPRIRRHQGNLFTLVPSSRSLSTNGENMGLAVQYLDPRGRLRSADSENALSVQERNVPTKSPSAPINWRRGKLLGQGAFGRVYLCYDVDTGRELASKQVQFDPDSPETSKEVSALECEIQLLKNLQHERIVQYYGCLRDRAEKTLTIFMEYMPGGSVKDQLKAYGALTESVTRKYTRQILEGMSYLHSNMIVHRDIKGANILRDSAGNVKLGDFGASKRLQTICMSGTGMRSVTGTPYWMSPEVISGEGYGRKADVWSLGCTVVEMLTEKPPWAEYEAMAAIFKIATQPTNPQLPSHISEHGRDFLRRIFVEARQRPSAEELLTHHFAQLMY
MEKK2 WT-MEK5 – raises or lowers MEK5 binding to wildtype human MEKK2 PB1 domain | Q9Y2U5 | 290,000 tested, 1.1% active | AID 1531 | binding response (% of control), % at 10 µM | bead flow cytometry, Alexa488-MEK5 binding to MEKK2 WT; actives lie on both sides; in the data active means binding response below about 67% or above about 130%
IMP-1 inh-2 – blocks IMP-1 metallo-beta-lactamase in VIM-2 selectivity screen. shares compounds with VIM-2 inh. purified IMP-1, nitrocefin hydrolysis, epi-absorbance fluorescence. 1,300 tested, under 10 active. inhibition, % at 5.6 µM; call rule not given here;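 further: 0% = enzyme with vehicle and 100% = vehicle without enzyme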
VIM-2 FRET inh – VIM-2 FRET inhibition, artifact counter-screen. shares compounds with VIM-2 inh. purified VIM-2, CCF2 FRET substrate hydrolysis. inhibition, % at 5.6 µM. 1,300 tested, 23% active. AID 1857;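 active means inhibition above the mean of all tested compounds plus 3 SD, cut at about 19% in these data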;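 further: 0% = VIM-2 plus DMSO and 100% = no enzyme wells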
TEM-1 inh – blocks E. coli TEM-1 beta-lactamase in VIM-2 selectivity screen. shares compounds with VIM-2 inh. AID 1866. 1,300 tested, 3% active. Purified TEM-1, nitrocefin hydrolysis, epi-absorbance fluorescence. inhibition, % at 5.6 µM;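 active means inhibition above that campaign's mean inhibition plus 3 SD, cut at about 0.46% in these data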;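 further: 0% = TEM-1 with DMSO and 100% = TEM-1 with 100 µM potassium clavulanate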
VIM-2 confirm 2 – confirmation of P. aeruginosa VIM-2 metallo-beta-lactamase inhibitors; shares compounds with VIM-2 inh; purified VIM-2, nitrocefin hydrolysis, epi-absorbance; inhibition, % at 5.6 µM; 1,300 tested, 96% active; AID 2187;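 active means inhibition of the VIM-2 beta-lactamase enzyme above about 11% from the earlier first-round screen, limit read from the data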;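 further: 0% = VIM-2 with DMSO and 100% = buffer wells without enzyme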
An asterisk follows results filed as active; . = no result shown.

SMILES	VIM-2 inh	MEKK2mut PB1 HTS	IMP-1 inh-1	MEKK3 PB1 HTS	MEKK2 WT-MEK5	IMP-1 inh-2	VIM-2 FRET inh	TEM-1 inh	VIM-2 confirm 2
COc1cc(O)c(C(CCN2CCOCC2)c2ccc(N(C)C)cc2)c(OC)c1 (stereo not drawn)	.	10	.	90	90	.	.	.	.
CCOC(=O)c1cnc2c(Cl)c(Cl)ccc2c1N1CCN(C)CC1	15*	1	1	98	106	-3	1	-9	24*
Cc1ccc(C(=O)N/C(=C\c2ccccc2)C(=O)OCc2ccccc2)cc1	-1	-6	-2	98	87	.	.	.	.
CN1CCN(c2ccc(C(=O)c3ccc(F)cc3)cc2)CC1	24*	1	-1	94	101	-2	-2	-6	40*
COc1ccc(NC(=O)COc2ccc(/C=C/c3cc[n+](C)cc3)cc2OC)cc1	3	-1	-2	98	103	.	.	.	.
S=c1[nH]nc(-c2ccco2)n1-c1cccc2ccccc12	19*	2	-7	100	102	-2	49*	-8	32*
COc1ccc(S(=O)(=O)N2CCCN(CC(=O)Nc3ccc4c(c3)OCO4)CC2)cc1	-5	.	-4	.	.	.	.	.	.
COC(=O)N1C/C=C\C(c2ccc(OC)cc2)N(Cc2ccc(F)cc2)C(=O)C1 (stereo not drawn)	.	3	.	96	94	.	.	.	.
COC(=O)c1[nH]c2cccc(C)c2c1NC(=O)CN1CCN(C(=O)c2ccco2)CC1	0	-9	1	103	103	.	.	.	.
CCc1nc(N=C(N)N)nc2ccccc12	3	-2	-3	95	98	.	.	.	.
CCCN1CCN(CCCNC(=O)c2cc3c(=O)n(C)c4ccccc4c3n2C)CC1	16*	4	-5	102	108	-3	4	-5	30*
CC(C)c1cc(NC(=O)C(C)(C)C)cc(C(C)C)c1O	-5	1	-5	102	102	.	.	.	.
O=C(COc1cc2oc(=O)c3c(c2cc1Cl)CCC3)NCCCN1CCCC1=O	18*	5	-3	106	110	-2	0	-6	32*
COc1cc(C(=O)Nc2ccc3c(c2)C(=O)c2ccccc2C3=O)cc(OC)c1OC	0	6	-4	92	104	.	.	.	.
CN(C)S(=O)(=O)c1cccc(NC(=S)N/N=C/c2cccc(O)c2)c1	18*	-1	-2	114	108	-3	16	-8	14*
O=C(CSc1nc2c(sc3ccccc32)c(=O)n1Cc1ccccc1)NCC1CCCO1 (stereo not drawn)	0	4	-6	99	98	.	.	.	.
Cn1c(C(=O)NCCCN2CCCCCC2)cc2c(=O)n(C)c3ccccc3c21	22*	6	1	95	107	0	-2	-4	29*
Cc1c2cnn(CC(=O)NCCN3CCOCC3)c(=O)c2c(C)n1Cc1ccccc1	-3	3	-3	100	101	.	.	.	.
[O-]c1n[n+](-c2ccc(Cl)cc2)cc2ccccc12	19*	-4	-2	86	94	-3	-11	0	2
Cc1c(C)c2ccc(OCC(=O)NC3CCN(Cc4ccccc4)CC3)c(C)c2oc1=O	21*	6	-2	101	111	-3	0	-11	31*
O=C(CCCn1c(=O)c2ccccc2n(Cc2cccc(F)c2)c1=O)NC1CCN(Cc2ccccc2)CC1	-2	3	0	102	107	.	.	.	.
O=C(Nc1ccccc1C(=O)Nc1ccncc1)c1cccc([N+](=O)[O-])c1	13*	13	-1	105	106	-3	-11	-5	25*
CC1(C)C(=O)NCCN1C(=O)CCCC(=O)O	0	5	-3	111	104	.	.	.	.
O=[N+]([O-])c1ccccc1Nc1nc(-c2cccnc2)cs1	16*	5	-4	108	111	-3	-3	-10	27*
Cc1cccc(-c2cc3nc(C)c(C)c(NCCCn4ccnc4)n3n2)c1	35*	-18	-1	93	96	-3	-27	-7	49*
SMILES	VIM-2 inh	MEKK2mut PB1 HTS	IMP-1 inh-1	MEKK3 PB1 HTS	MEKK2 WT-MEK5	IMP-1 inh-2	VIM-2 FRET inh	TEM-1 inh	VIM-2 confirm 2
O=C1c2cccc(OCc3ccc(F)cc3)c2CCN1Cc1ccc(F)cc1	-2	17	-2	101	116	.	.	.	.
CCN1CCN(C(=O)Cn2nc(-c3ccc(Cl)cc3)ccc2=O)CC1	23*	8	-3	104	110	-4	-3	-6	27*
COc1cc(CNCCNCC(C)O)ccc1OCc1ccc(Cl)nc1 (stereo not drawn)	39*	1	-3	101	103	-4	-2	-4	32*
CCOC(=O)c1cc2sccc2n1CC(=O)Nc1ccc2c(c1)OCCO2	-2	-4	-2	98	95	.	.	.	.
COC(=O)/C(C#N)=C/c1c(N2CCCCCC2)nc2c(C)cccn2c1=O	1	-4	-2	99	95	.	.	.	.
Cc1ccccc1C(=O)c1cccn1CC(=O)O	38*	14	-3	111	112	-2	57*	1.3*	43*
CCCCCCCn1c(=N)n(CC(=O)c2ccco2)c2ccccc21	18*	0	-3	97	112	-3	-1	-6	3
Cc1cc(C)n2cc(CSc3nnc(-c4ccccc4)o3)nc2n1	16*	-2	1	99	97	-3	30*	-3	21*
CC(NS(=O)(=O)c1ccc2c(c1)C(=O)c1cc(S(=O)(=O)NC(C)C(=O)O)ccc1-2)C(=O)O (stereo not drawn)	18*	4	-2	104	107	-3	21*	-6	19*
Cc1ccc(C)c(C(=O)COC(=O)c2cc([N+](=O)[O-])ccc2NCCO)c1	-1	-3	-3	96	96	.	.	.	.
CCOCCCN(C)C1CCN(C(=O)c2oc3ccccc3c2NC(=O)c2ccc([N+](=O)[O-])cc2)CC1	5	6	-2	104	114	.	.	.	.
Cc1ccc(/C=c2\sc3nc(-c4cccnc4)nn3c2=O)cc1	56*	.	-3	.	.	-2	65*	-5	60*
CN1CCN(C(=O)CCc2nc3ccccc3c(=O)[nH]2)CC1	21*	-2	-1	103	101	-3	0	-6	42*
COc1ccccc1N1CCN(C(=O)c2ccc(-c3ccccc3)cc2)CC1	-1	-4	-3	98	98	.	.	.	.
Cc1ccc(C(=O)N/C(=C\c2ccc(-c3cccc([N+](=O)[O-])c3)o2)C(=O)NC(C)(C)C)cc1	0	0	0	112	104	.	.	.	.
